Activity calls are given as the source filed them. The calls are words filed in the database; no cut-off is given here.
Key:
[1] = Half life in Sprague-Dawley rat prostate at 10 mg/kg, po administered as single dose by LC-MS/MS analysis; assay type: ADME, organism-based, Prostate gland
How it was run: (§1)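 Male Sprague Dawley rats (250 ± 25 g), fasted overnight (12-16 h), n = 3 per time point; single 10 mg/kg dose orally by feeding needle, or iv from DMSO solution. Serum, prostate and hypothalamus collected up to 48 h post oral dose; hypothalamus from three rats pooled. LC-MS/MS (MRM, phenacetin internal standard), linear 5-400 ng/mL; noncompartmental and compartmental analysis.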

[2] = Clearance in Sprague-Dawley rat serum at 10 mg/kg, iv administered as single dose by LC-MS/MS analysis; assay type: ADME, organism-based; how it was run: as §1
Mus musculus [3] = assay: Anti-depressant like activity in Swiss albino mouse assessed as reduction in immobility time at 20 mg/kg, po measured for 5 mins by tail suspension test; assay type: functional, organism-based
How it was run: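 Male Swiss albino mice dosed orally in 1% gum acacia; imipramine as standard. Each mouse suspended by the tail with tape to a horizontal bar 60 cm above the table. Immobility (no limb or body movement other than respiration) recorded for 5 min after 1 min acclimatization; N = 5.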

[4] = molecular target: T1, Androgen receptor (Homo sapiens) (UniProt P10275); assay: Antagonist activity at AR (unknown origin) expressed in African green monkey COS7 cells at 7.5 uM after 24 hrs by dual luciferase reporter gene assay; assay type: cell-based
T1 sequence (whole entry): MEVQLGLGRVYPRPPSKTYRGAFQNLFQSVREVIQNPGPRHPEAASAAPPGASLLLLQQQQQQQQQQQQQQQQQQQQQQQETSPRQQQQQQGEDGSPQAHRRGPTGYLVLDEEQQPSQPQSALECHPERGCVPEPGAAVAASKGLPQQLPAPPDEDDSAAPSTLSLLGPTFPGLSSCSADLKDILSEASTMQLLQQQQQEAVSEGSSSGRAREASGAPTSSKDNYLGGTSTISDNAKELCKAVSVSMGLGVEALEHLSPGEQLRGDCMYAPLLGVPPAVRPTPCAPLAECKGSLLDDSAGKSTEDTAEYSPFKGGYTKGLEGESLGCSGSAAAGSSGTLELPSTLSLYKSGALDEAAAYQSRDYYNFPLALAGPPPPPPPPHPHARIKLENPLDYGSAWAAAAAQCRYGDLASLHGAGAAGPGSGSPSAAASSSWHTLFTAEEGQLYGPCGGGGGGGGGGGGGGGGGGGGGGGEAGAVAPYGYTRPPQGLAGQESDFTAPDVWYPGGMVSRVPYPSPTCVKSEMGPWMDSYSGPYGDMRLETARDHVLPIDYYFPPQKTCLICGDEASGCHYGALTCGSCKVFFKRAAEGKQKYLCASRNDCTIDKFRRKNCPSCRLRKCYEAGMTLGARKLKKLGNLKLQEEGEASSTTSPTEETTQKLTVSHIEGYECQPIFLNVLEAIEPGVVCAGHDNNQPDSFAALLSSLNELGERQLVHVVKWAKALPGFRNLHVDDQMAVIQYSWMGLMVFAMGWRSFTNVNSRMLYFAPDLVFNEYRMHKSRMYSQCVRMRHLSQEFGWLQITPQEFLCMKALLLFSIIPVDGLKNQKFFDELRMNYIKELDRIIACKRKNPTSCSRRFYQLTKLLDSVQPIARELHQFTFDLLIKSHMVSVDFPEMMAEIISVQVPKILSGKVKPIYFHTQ
How it was run: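 Cos7 cells (AR-negative) transiently transfected for 8 h with pARE-E1B-LUC reporter plus pCR3.1.AR expression vector. Then in complete medium, treated with compound at 7.5 μM for 24 h; bicalutamide 3 μM as positive control. Luciferase normalized to pRL-SV40 internal control, expressed as RLU relative to control = 100%.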

[5] = Oral bioavailability in Sprague-Dawley rat serum at 10 mg/kg administered as single dose by LC-MS/MS analysis; assay type: ADME, organism-based; how it was run: as §1
Mus musculus [6] = assay: Toxicity in Swiss albino mouse assessed as effect on locomotor activity at 20 mg/kg, po measured at 5 mins interval for 90 mins by open field test; assay type: organism-based; details: in vivo
How it was run: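 Male Swiss albino mice in an activity chamber, infrared beam-break counting over 24 intervals of 5 min (120 min). Oral dosing after the 6th interval; six animals per group.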

Rattus norvegicus [7] = assay: Toxicity in citral-induced prostatic hyperplasia Sprague-Dawley rat model assessed as effect on testis weight at 10 mg/kg, po administered once daily coadministered with citral for 21 days measured 24 hrs last post dose; assay type: organism-based; details: in vivo
[8] = Volume of distribution at steady state in Sprague-Dawley rat prostate at 10 mg/kg, po administered as single dose by LC-MS/MS analysis; assay type: ADME, organism-based, Prostate gland; details: in vivo; how it was run: as §1
[9] = Volume of distribution at steady state in Sprague-Dawley rat serum at 10 mg/kg, iv administered as single dose by LC-MS/MS analysis; assay type: ADME, organism-based; details: read-out: Vdss; how it was run: as §1
LNCaP = assay: Cytotoxicity against human LNCAP cells after 24 hrs by MTT assay; assay type: functional, cell-based
Mus musculus [10] = assay: Anti-depressant like activity in Swiss albino mouse assessed as reduction in immobility time at 20 mg/kg, po administered 60 mins prior to test measured for 5 mins by forced swim test relative to control; assay type: functional; parameters: scale not given: the % may be the effect or the level left
How it was run: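 Male Swiss albino mice (20-25 g); compound 20 mg/kg, imipramine 60 mg/kg or fluoxetine 20 mg/kg given orally in 1% gum acacia (10 mL/kg). After 60 min: 15 min pre-swim in a water cylinder (10 cm depth, 25 ± 1 °C), then retest at 24 h. Immobility recorded for 5 min after 1 min acclimatization; N = 7-9, mean ± SEM, unpaired t-test.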

Rattus norvegicus [11] = assay: Anti-androgenic activity in citral-induced prostatic hyperplasia Sprague-Dawley rat model assessed as prostate weight at 10 mg/kg, po administered once daily coadministered with citral for 21 days measured 24 hrs last post dose (reference value: 100%); assay type: functional
How it was run: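 Adult male Sprague-Dawley rats (250-280 g, n = 5), citral 100 mg/kg orally once daily for 28 days. From day 8, compound or flutamide at 10 mg/kg orally once daily for the remaining 21 days. Prostate weight is expressed relative to the citral group (100%). Prostates fixed in 10% formalin; 5 μ sections stained with H&E, examined by light microscopy.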

[12] = Tmax in Sprague-Dawley rat hypothalamus at 10 mg/kg, po administered as single dose by LC-MS/MS analysis; assay type: ADME, organism-based; how it was run: as §1
[13] = Ratio of drug level in prostate to serum in Sprague-Dawley rat at 10 mg/kg, po administered as single dose by LC-MS/MS analysis; assay type: ADME, organism-based; how it was run: as §1
[14] = Cmax in Sprague-Dawley rat hypothalamus at 10 mg/kg, po administered as single dose by LC-MS/MS analysis; assay type: ADME, organism-based; parameters: dose 10 mg/kg, route oral; how it was run: as §1

c1ccc(N2CCN(CCCN3CCN(c4ccccn4)CC3)CC2)nc1
half-life [1]: 155 h | clearance [2]: 68.3 mL/min/kg | Activity (Mus musculus [3]): Active | Activity [4]: Active | bioavailability [5]: 35.4% | Activity (Mus musculus [6]): Non-Toxic | Activity (Rattus norvegicus [7]): Non-Toxic | Vdss [8]: 3.6 g/kg | Vd [9]: 28.3 L/kg | EC50 (LNCaP): 15.6 µM | Activity (Mus musculus [10]): 69.4% | Activity (Rattus norvegicus [11]): 53.8% | Tmax [12]: 1 h | Kp [13]: 11.8 | Cmax [14]: 461 ng/g
